Data reported in the EternaBench riboswitch data.

Test system: MS2 coat protein
Assay: apparent Kd, MS2 coat protein; higher = weaker binding; RNA-MaP array; FMN 200 µM where present
Procedure, shortened: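 Two titrations, one without ligand and one with constant ligand, were run with SNAP-549-labelled MS2 coat protein from 0.7 or 1.5 nM, doubling to 3 µM. The targets were designs transcribed by stalled E. coli RNA polymerase on Illumina sequencing-chip clusters, in 100 mM Tris-HCl pH 7.5, 80 mM KCl, 4 mM MgCl2, BSA, DTT, yeast tRNA and Tween-20. The apparent Kd is the median of filtered per-cluster binding-curve fits, with green signal normalised to red-channel RNA signal and control-cluster median Fmax.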

[1] = designed as: OFF switch for flavin mononucleotide, no ligand
[2] = ligand present: flavin mononucleotide, designed as: OFF switch for flavin mononucleotide
[3] = designed as: ON switch for flavin mononucleotide, no ligand
[4] = ligand present: flavin mononucleotide, designed as: ON switch for flavin mononucleotide

Sequence | apparent Kd [1] [nM] | apparent Kd [2] [nM] | apparent Kd [3] [nM] | apparent Kd [4] [nM]
ACCUUAAAAGUGAGGAUAUCUAGGGCCAAAUGGCCGGAGAAGGCACAUGAGGAUCACCCAUGUAACGCCAUGGA | 13.7 | 43.7 | – | –
ACCUUACUGGUCAGGAUAUACAGUCUUUGGUGGGUGUAGAAGGGACAUGAGGAUCACCCAUGUAGGUUGCAGCA | 175 | 153 | – | –
ACGAACCUAGGAUAUACAUGAGGAUCACCCAUGUACUACUAUCCAUGAAUGACCCUCGGUAGAAGGAGGAUCAA | 18.1 | 21.5 | – | –
ACGACGAAAGUCGAACGAUGUAGCAGAAGGACAUGAGGAUCACCCAUGUCAGCUGUGACCAAAAUGUAGGAUAUGCUACAUCGA | 71.1 | 90.8 | – | –
ACGACGAAAGUCGAACGAUGUAGCAGAAGGACAUGAGGAUCACCCAUGUCAGCUGUGACCUCAAAAUAGGAUAUGCUACAUCGA | 36.6 | 47.6 | – | –
ACGACGAAAGUCGAACGAUGUAGCAGAAGGACAUGAGGAUCACCCAUGUUAUCUGUAAUAGACAUGUAGGAUAUGCUACAUCGA | 7.89 | 41.5 | – | –
ACGCGUUGGGAGAAGGUACAUUAAAUUAGUUUAACAUGAGGAUCACCCAUGUAAGGAUAUCCCAUCGUGUAAUAUUAUACAGCA | 10.2 | 12.2 | – | –
ACGGCUGUCAGAGGAUAUGGUUACAUGAGGAUCACCCAUGUCAAGGGUCUAACUAAGUAUAACUACUAGAAGGCUGAUGGCCGA | 674 | 350 | – | –
ACGUCGAGCCAGAAGGCAACAUGAGGAUCACCCAUGUAGUCCGGCUCGUGUUGAGGAUAUGGCACCCACGCGGAAGGCGCAGGU | 5.54 | 7.19 | – | –
ACGUUAAUUCGAGGAUAUCGGUGAUAUAAUUUACGAGAAGGCGAUAAUUGUGAUAAACUUAUAGACAUGAGGAUCACCCAUGUA | – | – | 42.6 | 39.2
ACGUUUAAUACAGGAUAUGUUCUUAUACUAUAGAUUGGUUAUUACUUAAUUACAGAAGGGUAGAACAUGAGGAUCACCCAUGUA | – | – | 507 | 261
ACGUUUUUUGAGGAUAUGCGAUAUUUUUUUAUCGUAGAAGGCGAUACAUGAGGAUCACCCAUGUUUAUGGGCAU | 197 | 204 | – | –
ACUACAUGAGGAUCACCCAUGUGAAUAAUAAAAGUAACAAGCAGAAGGUGACCUCGUCUCCUGGUCAAGGAUAUGCAAGAAAGA | – | – | 267 | 33.7
ACUAGAUGAGGAUAUGCAUGUUUUCGUGUUCUUCUAGAUUAACAUGAGGAUCACCCAUGUAGAAGGCGUCAAUU | 41.5 | 132 | – | –
ACUAGAUGCGUGAAAUAACACAUGAGGAUCACCCAUGUGACACAGGAUAUAACCAGAUCAGAAAGUUAGAAGGGUGAGCACGCA | – | – | 39.2 | 21.2
ACUAUACGAGGAUAUGCUGUCAAUACUAAGGAAUUAGUAUGACAUGAGGAUCACCCAUGUAGAAGGCGUAUACU | 27.8 | 14.7 | – | –
ACUGAAGUCACAGGAUAUCAUAUGCCGGCACAUUGAGAAGGGUGACUGGGCUACAUGAGGAUCACCCAUGUGCCGUCGUAACAA | – | – | 29.8 | 36.9
ACUGCAUAGGCAGGAUAUGCAAAAGCAGAUGCAAAGCAUUUGUAAAACACAUGAGGAUCACCCAUGUAGAAGGGCCUGUGCAGU | 21 | 20.7 | – | –
ACUGGUCGAGGAUAUACAUGAGGAUCACCCAUGUGGUUACGUGACGAUAGUCACGAAUGUAGAAGGCGACCAGU | 236 | 652 | – | –
ACUGUGCAUUAGAAGGGUGCGCGGCAAUCGCGCACAGGAUAUGAUGACAUGAGGAUCACCCAUGUCUGUGUCACCUGGGUGUCG | 13.3 | 83.8 | – | –
ACUGUUAAGACAGGAUAUCGAUUAUAACCUCUAAAACAUGAGGAUCACCCAUGUAGUCCGUAUUGCGAGAAGGGUCAUCUUAGA | – | – | 274 | 205
ACUUAUGAAGGAUAUACUGGCGACAUGCGCUCAACACGCGCACAUGAGGAUCACCCAUGUAGAAGGUCAAACAU | 27.5 | 45.5 | – | –
ACUUCACAUGAGGAUCACCCAUGUCAGGCCGGACUAGGAUAUUAUCAUGCAGCGUGACAGUGAGAAGGAGUUGGAU | – | – | 162 | 188
ACUUGCUUGCAGAAGGGUGACAUGAGGAUCACCCAUGUAGCGGGCCGGCGUAAAGUCAGCGCGCCACAGGAUAUGCAGGCCUCG | – | – | 25.2 | 58.5
ACUUUAUUUGAGAAGGUGAAGUGGAAACAUGAGGAUCACCCAUGUAUUAGGAAGCCUAAUUUUAUCAAGGAUAUCAAAUAAAGA | – | – | 7.93 | 8.04
AGAAAACAUGAGGAUCACCCAUGUCAGGAUAUCUCCAAGGCUUAACAUCCAGCCCUGCAGAGAAGGGACGGGUG | 87.9 | 225 | – | –
AGAAAAUAUGGGUAGGAUAUAUAAAGAGAAACAUGAGGAUCACCCAUGUAAAGACGAGAGUCAAAAUAGAAGGACUAAAGAAAGAA | – | – | 76 | 59.6
AGAAACUACGAGAAGGACAUAUGGUUCUUCAGUUACAUGAGGAUCACCCAUGUAGGAUAUCGUAGUUUCAGGAUCGUGAGAUCA | 7.33 | 21.7 | – | –

Sequence | apparent Kd [1] [nM] | apparent Kd [2] [nM] | apparent Kd [3] [nM] | apparent Kd [4] [nM]
AGAAACUACGAGAAGGACAUGUGAACCUUCAACUACAUGAGGAUCACCCAUGUAGGAUAUCGUAGUUUCAGGAUCGUGAGAUCA | 5.93 | 6.44 | – | –
AGAAACUACGAGAAGGACAUGUGGUCCUUCAGAAACAUGAGGAUCACCCAUGUAGGAUAUCGUAGUUUCAGGAUCGUGAGAUCA | 54.4 | 20.8 | – | –
AGAAAGUGAGGAUAUACAUGAGGAUCACCCAUGUAGAACGAGAGUUAUAAAAAUGGAAGUAGAAGGCACAAAAG | 34.3 | 37.1 | – | –
AGAAAUUCAGGAUAUACAUGAGGAUCACCCAUGUUUGGCGGAGGCGCCGAGAUCCCACGUAGAAGGGAAAAGAC | 28 | 50.6 | – | –
AGAACAUGAGGAUCACCCAUGUUAAGGUCGGUAAAUAAGGGUGAGGAUAUGCUUAAAAUAAGGAAGCAGAAGGUGCUUGGUGCA | – | – | 183 | 195
AGAAGACAUGAGGAUCACCCAUGUGGGAUUAUGGGAGGAUAUACAAAGACGAGAGUCAGAGUAGAAGGCCUAGGAC | – | – | 65.6 | 26.7
AGAAUGGGCGAGAAGGGAGUACAUGAGGAUCACCCAUGUGGUUCAUGGUGCUCAGGAUAUCGAUAGACCAAGGAGCGUCUUUGG | 20.1 | 140 | – | –
AGACGGAGCUGAGGAUAUAACAUGAGGAUCACCCAUGUAAGUCUCCAGGAAACUGGAGACAAAUGUUAGAAGGCAGCUCCGUCA | 39.8 | 51.2 | – | –
AGACGGAGCUGAGGAUAUAUACAUGAGGAUCACCCAUGUAAGCUCCAGGAAACUGGAGCAAAUGUAUAGAAGGCAGCUCCGUCA | 28 | 45.9 | – | –
AGACUGAAGCAAGGAUAUUGUAAGGUUAUCGUACAAGAAGGUGCUGUUUAUGUCUCUUAACAUGAGGAUCACCCAUGUUUUAAA | – | – | 19.7 | 21.8
AGACUGAAUGUUAGGAUAUGGUUUCGGGUCUCGGACCAGAAGGAACAUGAGGAUCACCCAUGUGCCGUGGUUGU | 29 | 153 | – | –
AGACUGCGUAGAAUUAGCAGCCGACAGGAUAUGACAUGAGGAUCACCCAUGUGAACUACAAAGGAUCAGAAGGGUCACGACACA | 20.1 | 24.4 | – | –
AGAGAAUAGUCAGGAUAUGAGAAUAGAUAGAGCUCAGAAGGGACACAUGAGGAUCACCCAUGUGAAGUCUUGAGGCUGCGUGGA | 14.8 | 14.2 | – | –
AGAGAUGACGAAGGAUAUGGAUACAUGAGGAUCACCCAUGUUUAUUUAGUGAUUUUGUAUGAAUACCAGAAGGUCGAAUAAAAG | 125 | 342 | – | –
AGAUAACACCAGAAGGACAUGAGGAUCACCCAUGUAGGAUAUGGGCAUCACUCGAGAAAGAAACGACCAAAAGGACACGUGGUC | – | – | 177 | 13.4
AGAUACAACCAGAAGGACAUGAGGAUCACCCAUGUAGGAUAUGGGUUACACGUUCCUGUGAAUUGUAACGACGCUACGAAGAGU | – | – | 113 | 12.3
AGAUCACAAAUUUGGGAUAGUAGUACAGAAGGCACGGAAGUACAUGAGGAUCACCCAUGUGUGGGUGAGGAUAUGUACUCACUA | – | – | 217 | 14
AGAUCGAUUGUGAGGAUAUUGACCGGACGACCCAUCGAGAAGGCACAUGAGGAUCACCCAUGUGAGUCGGUUUA | 14.9 | 18.2 | – | –
AGAUGCUCGAGUCGACAUGAGGAUCACCCAUGUACAGUUAGUGAGGAUAUCUGAGACACAUAGUAGGAGAAGGCGCGAACGUGA | 84.4 | 192 | – | –
AGAUGGCGAGGAUAUACAUGAGGAUCACCCAUGUGAAGAAUAAUAGUGAGGAAGAAAAGUAGAAGGCGCUGUCA | 45.5 | 209 | – | –
AGCAAGUAUACAUGAGGAUCACCCAUGUUUGAUAGGGUUUUCAGAAGGUACAAUUUGAGAUAGAGUAAGGAUAUGAAAUAUGCG | – | – | 182 | 56.3
AGCAUGGUAGGAUAUACGGAGCAUUAGGGUUUGUUAUGUGGACAUGAGGAUCACCCAUGUAGAAGGGCCGUGCA | 38.6 | 60 | – | –
AGCGAGGCAGGAUAUACAUGAGGAUCACCCAUGUGCUUGCAUGGCGUGGAAUGUCGAGGUAGAAGGGCCAUGCC | 21.3 | 26.1 | – | –
AGCGCGGUCCACUUGGACGCCUACGAGGAUAUCCCGUCACAUGAGGAUCACCCAUGUAGGCGCAUGGAGAAGGCGUAGAAAUCA | – | – | 152 | 13.7
AGCGCGGUCUCGCAGGAUAUCCACAAUCCUACAUGAGGAUCACCCAUGUCGCUGCAGGAUAUUAGGGAGAAGGGUGAUGCCGCGC | – | – | 34.5 | 20.7
AGCGGCGCAGACCACCGCAAAACCAGAAGGACAUGAGGAUCACCCAUGUAACAAAACAGGGCGGUGUAGGAUAUGGCAGACCCA | 8.87 | 7.71 | – | –
AGCUACGUUUCGUAGCAGCUAGGUGAGGAUAUUCAAUUUUUCACAUGAGGAUCACCCAUGUAAAAGAAGAAGGCGCCUAGAAAG | – | – | 4.28 | 4.25
